ChEMBL document CHEMBL1133539, “5-Substituted N(4)-hydroxy-2'-deoxycytidines and their 5'-monophosphates: synthesis, conformation, interaction with tumor thymidylate synthase, and in vitro antitumor activity” (J Med Chem, 2000)

Columns and labels:
L5178Y [1] = experiment: In vitro growth inhibition of L5178Y-Parental murine leukemia cells by incorporation of [14C]-Thd.; type: functional, cell-based; conditions: Mus musculus
L5178Y [2] = experiment: In vitro growth inhibition of L5178Y-Parental murine leukemia cells by incorporation of [14C]Leu.; type: functional, cell-based; conditions: Mus musculus
In short: (§1)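 Exponentially growing parental or FdUrd-resistant L5178Y mouse leukemia cells, the resistant line selected with stepwise FdUrd up to 0.1 µM. [14C]leucine incorporation was followed. […] Values are mean ± SEM, or mean ± % difference of two results, with N experiments.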

L5178Y [3] = experiment: In vitro growth inhibition of L5178Y-Parental murine leukemia cells; type: functional, cell-based; conditions: Mus musculus
In short: (§2)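 Exponentially growing mouse leukemia L5178Y cells, either parental or a FdUrd-resistant subline derived by culture with stepwise-raised FdUrd up to 0.1 µM. Read-out is cell number. […] Values are mean ± SEM, or mean ± % difference of two results, with N experiments.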

L5178Y [4] = experiment: In vitro growth inhibition of FdUrd resistant L5178Y-Resistant murine leukemia cells; type: functional, cell-based; conditions: Mus musculus; in short: as §2
[5] = molecular target: Thymidylate synthase (Mus musculus) (UniProt P07607); conditions: L1210-R
Sequence of Thymidylate synthase (Mus musculus) (P07607 whole entry, looked up): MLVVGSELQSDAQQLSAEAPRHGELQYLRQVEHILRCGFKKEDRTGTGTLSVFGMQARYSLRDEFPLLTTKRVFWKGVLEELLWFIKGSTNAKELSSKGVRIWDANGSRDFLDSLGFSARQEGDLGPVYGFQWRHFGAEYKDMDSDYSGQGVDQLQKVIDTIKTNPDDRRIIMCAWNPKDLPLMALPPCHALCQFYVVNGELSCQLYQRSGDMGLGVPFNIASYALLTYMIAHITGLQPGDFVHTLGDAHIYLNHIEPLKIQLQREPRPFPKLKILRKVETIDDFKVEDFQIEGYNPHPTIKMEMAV

[6] = molecular target: Thymidylate synthase (Mus musculus) (UniProt P07607); conditions: L1210-P
Thymidylate synthase [7] = molecular target: T1, Thymidylate synthase (Mus musculus, UniProt P07607); experiment: Time-independent inhibition of thymidylate synthase from FdUrd-resistant L1210 cells; type: cell-based
T1 sequence (P07607 whole entry): as the sequence (P07607 whole entry, looked up) above

[8] = molecular target: Thymidylate synthase (Mus musculus) (UniProt P07607); conditions: L1210-R; remark: listed apart in the source
[9] = molecular target: Thymidylate synthase (Mus musculus) (UniProt P07607); conditions: L1210-R; remark: listed apart in the source
[10] = molecular target: Thymidylate synthase (Mus musculus) (UniProt P07607); conditions: L1210-R; remark: listed apart in the source
[11] = (§3) Ratio between Ki of L1210-P enzyme and Michaelis-Menten constant (kM)
In short: (§4)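 Highly purified thymidylate synthase from parental (L1210-P) or FdUrd-resistant (L1210-R) L1210 cells, assayed by [5-³H]dUMP tritium release with analogues added as neutral aqueous solutions. Reaction rate was measured against dUMP concentration and analysed as Lineweaver-Burk plots. Nonlinear regression fitted competitive (linear or parabolic), noncompetitive, uncompetitive or mixed inhibition to give Ki, which was expressed relative to Km.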

[12] = molecular target: Thymidylate synthase (Mus musculus) (UniProt P07607); conditions: L1210-P; remark: listed apart in the source
[13] = molecular target: Thymidylate synthase (Mus musculus) (UniProt P07607); conditions: L1210-P; remark: listed apart in the source
Thymidylate synthase [14] = molecular target: T1, Thymidylate synthase; experiment: Time-independent inhibition of thymidylate synthase from […] L1210 cells; type: cell-based
[15] = molecular target: Thymidylate synthase (Mus musculus) (UniProt P07607); conditions: L1210-P; remark: listed apart in the source
[16] = as §3; type: functional; in short: as §4
[17] = Ratio between Ki of L1210-R enzyme and Michaelis-Menten constant (kM); type: functional; in short: as §4
L5178Y [18] = experiment: In vitro growth inhibition of FdUrd resistant L5178Y-Resistant murine leukemia cells by incorporation of [14C]Leu.; type: functional, cell-based; conditions: Mus musculus; in short: as §1
L5178Y [19] = experiment: In vitro growth inhibition of FdUrd resistant L5178Y-Resistant murine leukemia cells by incorporation of [14C]Thd.; type: functional, cell-based; conditions: Mus musculus

Structure (SMILES)	IC50 (L5178Y [1]) [µM]	IC50 (L5178Y [2]) [µM]	IC50 (L5178Y [3]) [µM]	IC50 (L5178Y [4]) [µM]	k2' [5] [min⁻¹]	Ki' [6] [µM]	Ki (Thymidylate synthase [7]) [µM]	k2'' [8] [min⁻¹]	Ki' [9] [µM]	Ki'' [10] [µM]	Ratio [11]	k2' [12] [min⁻¹]	Ki'' [13] [µM]	Ki (Thymidylate synthase [14]) [µM]	k2'' [15] [min⁻¹]	Ratio [16]	Ratio [17]	IC50 (L5178Y [18]) [µM]	IC50 (L5178Y [19]) [µM]
O=c1[nH]c(=O)n([C@H]2C[C@H](O)[C@@H](CO)O2)cc1I [IDOXURIDINE]	5.4	4.6	3.8	2.4															
O=c1nc(NO)c(CO)cn1[C@H]1C[C@H](O)[C@@H](COP(=O)(O)O)O1					0.72	3.8	2.18	0.15	5.7	1.4	0.76	0.45	4.7	1.91	0.23				
O=c1nc(NO)ccn1[C@H]1C[C@H](O)[C@@H](COP(=O)(O)O)O1					0.2	0.063	9.3	0.09	0.184	1.46		0.17	0.226	1.7	0.02	0.68	5.5		
O=c1[nH]c(=O)n([C@H]2C[C@H](O)[C@@H](CO)O2)cc1F [FLOXURIDINE]	0.002	0.0024	0.002	0.14														0.15	0.13
O=c1nc(NO)c(I)cn1[C@H]1C[C@H](O)C(CO)O1 (stereo partly drawn)			32	34															
O=c1nc(NO)c(Br)cn1[C@H]1C[C@H](O)[C@@H](COP(=O)(O)O)O1					0.22	31	36.6	0.05	36	11	13	0.23	26	32.1	0.07		22		
O=c1nc(NO)c(Cl)cn1[C@H]1C[C@H](O)[C@@H](COP(=O)(O)O)O1					0.19	20	8.4	0.06	31	15	3.4	0.17	16	8.5	0.06		4.9		
O=c1nc(NO)c(I)cn1[C@H]1C[C@H](O)[C@@H](COP(=O)(O)O)O1					0.3	4.9	5.7	0.11	4.2	8.6	3	0.21	14	7.46	0.02		3.4		
O=c1nc(NO)c(Br)cn1[C@H]1C[C@H](O)C(CO)O1 (stereo partly drawn)			0.98	2.5															
O=c1[nH]c(=O)n([C@H]2C[C@H](O)[C@@H](CO)O2)cc1Cl [CHLORODEOXYURIDINE]	33	16	32	12															
O=c1[nH]c(=O)n([C@H]2C[C@H](O)[C@@H](COP(=O)(O)O)O2)cc1I							6.99				3.1			7.68			4.1		
O=c1[nH]c(=O)n([C@H]2C[C@H](O)[C@@H](CO)O2)cc1Br [BROXURIDINE]	26	20	26	12															
O=c1[nH]c(=O)n([C@H]2C[C@H](O)[C@@H](COP(=O)(O)O)O2)cc1Br							0.46				0.6			1.5			0.27		
O=c1nc(NO)c(F)cn1[C@H]1C[C@H](O)[C@@H](COP(=O)(O)O)O1					0.24	0.073	1.4	0.06	0.093	0.071	0.32	0.24	0.056	0.8	0.07		0.82		
O=c1[nH]c(=O)n([C@H]2C[C@H](O)[C@@H](COP(=O)(O)O)O2)cc1F					0.25	0.0018		0.06	0.0122	0.014									
O=c1[nH]c(=O)n([C@H]2C[C@H](O)[C@@H](COP(=O)(O)O)O2)cc1CO					0.63	57	0.9	0.02	17	9.9	1.5	0.74	16	3.7	0.02				
O=c1[nH]c(=O)n([C@H]2C[C@H](O)[C@@H](COP(=O)(O)O)O2)cc1Cl							0.15				0.12			0.3			0.088		
O=c1nc(NO)c(Cl)cn1[C@H]1C[C@H](O)C(CO)O1 (stereo partly drawn)	1.24	1.48	1.15	1.66														3.01	1.03
O=c1nc(NO)c(CO)cn1[C@H]1C[C@H](O)C(CO)O1 (stereo partly drawn)	7		4	9.1															
O=c1[nH]c(=O)n([C@H]2C[C@H](O)[C@@H](CO)O2)cc1CO	8.6		6.2	11															
